Measured values as given in ChEMBL document CHEMBL6103663, “Enhanced Cytotoxicity of [10]-Gingerol-Coumarin-Triazole Hybrid as a Theranostic Agent for Triple Negative Breast Cancer” (ACS Med Chem Lett, 2025).

Assays:
MDA-MB-231 [1] = test: Cytotoxicity against human MDA-MB-231 cells measured after 48 hrs by MTT assay; format: functional, cell-based; details: MDA-MB-231, 48 h
MDA-MB-231 [2] = test: Cytotoxicity against human MDA-MB-231 cells measured after 24 hrs by resazurin dye based fluorescence assay; format: functional, cell-based; details: MDA-MB-231, 24 h
How it was run: (§1)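 MDA-MB-231 cells in Leibovitz-L15 with 10% FBS, 10^4 cells/well, were allowed to adhere for 24 h at 37 °C. They were then exposed to a halving serial dilution from 250 to 0.98 μM (DMSO ≤0.5% final). Next came 10% resazurin for 4 h at 37 °C, with fluorescence read at λex 540 and λem […] nm. Assays used six technical replicates across three experiments. Results were expressed as % cell death, and IC50 was taken from regression (four-parameter logistic).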

MDA-MB-231 [3] = test: Cytotoxicity against human MDA-MB-231 cells measured after 48 hrs by resazurin dye based fluorescence assay; format: functional, cell-based; details: MDA-MB-231, 48 h; how it was run: as §1
[4] = Drug internalization in human MDA-MB-231 cells assessed as uptake in cellular perimeter at 5 uM measured after 30 mins by CellMask Deep Red plasma membrane/MitoTracker Red FM/Hoechst staining based fluorescence microscopy; format: ADME, cell-based; details: mda-mb-231, 0.5 h
How it was run: (§2)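 Cells (1.9 × 10^4/well) adhered for 24 h and were then given 5 μM compound, in duplicate at 37 °C, alongside untreated controls. They were stained with CellMask Deep Red, MitoTracker Red FM and Hoechst for 30 min at RT, then fixed in 4% PFA. Epifluorescence high-content imaging at 40× used a FITC filter with 488 nm excitation. The untreated autofluorescence mean set the threshold, and green area per cell was quantified in μm2.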

[5] = Drug internalization in human MDA-MB-231 cells assessed as intracellular uptake at 5 uM measured after 30 mins by CellMask Deep Red plasma membrane/MitoTracker Red FM/Hoechst staining based fluorescence microscopy; format: ADME, cell-based; details: mda-mb-231, 0.5 h; how it was run: as §2
[6] = Drug internalization in human MDA-MB-231 cells assessed as increase in fluorescence at 5 uM measured after 30 mins by CellMask Deep Red plasma membrane/MitoTracker Red FM/Hoechst staining based fluorescence microscopy; format: ADME, cell-based; details: mda-mb-231, 0.5 h; how it was run: as §2
[7] = Drug internalization in human MDA-MB-231 cells assessed as increase in fluorescence at 5 uM measured after 1 hr by CellMask Deep Red plasma membrane/MitoTracker Red FM/Hoechst staining based fluorescence microscopy; format: ADME, cell-based; details: mda-mb-231, 1 h; how it was run: as §2
[8] = Drug internalization in human MDA-MB-231 cells assessed as appearance of diffuse layer of green fluorescence with small clusters inside the cell at 5 uM measured after 30 mins by DAPI/FITC/TxRed/Cy5 staining based confocal microscopy; format: ADME; details: mda-mb-231, 0.5 h
How it was run: (§3)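 Preparation was the same: 5 μM treatment at 37 °C in duplicate, then staining with CellMask Deep Red, MitoTracker Red FM and Hoechst, and 4% PFA fixation. Confocal Airyscan imaging at 40× used a 1 AU pinhole with gated channels: DAPI 410–508, FITC 493–571, TxRed 548–620 and Cy5 638–759 nm. Z-stacks gave orthogonal views, thresholded against untreated cells. Pearson's coefficient was calculated between the FITC and TxRed channels.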

[9] = Drug internalization in human MDA-MB-231 cells assessed as interaction with mitochondria at 5 uM measured after 30 mins by DAPI/FITC/TxRed/Cy5 staining based confocal microscopy; format: ADME; details: mda-mb-231, 0.5 h; how it was run: as §3
[10] = Drug internalization in human MDA-MB-231 cells assessed as appearance of small blebs colocalization with mitochondria at 5 uM measured after 1 hr by DAPI/FITC/TxRed/Cy5 staining based confocal microscopy; format: ADME; details: mda-mb-231, 1 h; how it was run: as §3
[11] = Drug internalization in human MDA-MB-231 cell mitochondria assessed as appearance of more clustered green fluorescence at 5 uM measured after 2 hrs by DAPI/FITC/TxRed/Cy5 staining based confocal microscopy; format: ADME; details: mda-mb-231, 2 h; how it was run: as §3
[12] = Drug internalization in human MDA-MB-231 cell mitochondria assessed as appearance of green fluorescence throughout the cell at 5 uM measured after 2 hrs by DAPI/FITC/TxRed/Cy5 staining based confocal microscopy; format: ADME; details: mda-mb-231, 2 h; how it was run: as §3
[13] = Potency index, ratio of Met10G IC50 to test compound IC50 for cytotoxicity against human MDA-MB-231 cells after 24 hrs; format: functional
[14] = Potency index, ratio of Met10G IC50 to test compound IC50 for cytotoxicity against human MDA-MB-231 cells after 48 hrs; format: functional

| Drug uptake [4] | Drug uptake [5] | Drug uptake [6] | Drug uptake [7] | Drug uptake [8] | Drug uptake [9] | Drug uptake [10] | Drug uptake [11] | Drug uptake [12] | Structure (SMILES) | IC50 (MDA-MB-231 [1]) | IC50 (MDA-MB-231 [2]) | IC50 (MDA-MB-231 [3]) | Ratio IC50 [13] | Ratio IC50 [14] |
| --- | --- | --- | --- | --- | --- | --- | --- | --- | --- | --- | --- | --- | --- | --- |
|  |  |  |  |  |  |  |  |  | CCCCCCCCC[C@H](O)CC(=O)CCc1ccc(O)c(OC)c1 | 12.1 µM |  |  |  |  |
| Active | Active | Active | Not_active | Active | Active | Active | Active | Active | CCCCCCCCCC(O)CC(=O)CCc1ccc(OC)c(OC)c1 (stereo unspecified) |  | 45.6 µM | 26.9 µM |  |  |
| Active | Active | Active | Not_active | Active | Active | Active | Active | Active | COc1cc(Cl)ccc1OCCCCc1cn(CCCNC(=O)c2cc3ccc(O)cc3oc2=O)nn1 |  | 116 µM | 103 µM |  |  |
| Active | Active | Active | Active | Active | Active | Active | Active | Active | CCCCCCCCC[C@H](O)CC(=O)CCc1ccc(OCCCCc2cn(CCCNC(=O)c3cc4ccc(O)cc4oc3=O)nn2)c(OC)c1 |  | 19.1 µM | 2.3 µM | 2 | <=10 |
